Source: ChEMBL document CHEMBL5038578, “Design, Synthesis, and Biological Evaluation of Peptidomimetic Aldehydes as Broad-Spectrum Inhibitors against Enterovirus and SARS-CoV-2” (J Med Chem, 2022)

tested on: not listed separately; test: Mean residence time in CD1 mouse at 5 mg/kg, iv measured after 24 hrs by LC-MS/MS analysis; format: ADME, organism-based; conditions: in vivo
Outline: (§1)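 Male CD-1 mice, n = 3 per group. Compound given in DMSO/EtOH/PEG300/NaCl (5:5:40:50, v/v/v/v) at 20 mg/kg ip, 5 mg/kg sc or 5 mg/kg iv. Blood sampled at 0.05, 0.25, 0.75, 2, 4, 8 and 24 h after dosing. Compound concentration in serum quantified by LC-MS/MS.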

SMILES	MRT
O=C[C@H](C[C@@H]1CCNC1=O)NC(=O)[C@H](Cc1ccccc1)NC(=O)c1cc2ccccc2[nH]1	1.42 h

tested on: not listed separately; test: Cytotoxicity against human RD cells assessed as reduction in cell viability measured after 4 days by MTS/PMS assay; format: toxicity, cell-based; conditions: time 4 day

SMILES	CC50 at 96 h
COC(=O)/C=C/[C@H](C[C@@H]1CCNC1=O)NC(=O)[C@H](Cc1ccccc1)NC(=O)/C=C/c1ccccc1	> 100000 nM
O=C[C@H](C[C@@H]1CCNC1=O)NC(=O)[C@H](Cc1ccccc1)NC(=O)c1cc2ccccc2[nH]1	> 100000 nM

tested on: Coxsackievirus B3; test: Antiviral activity against Human coxsackievirus B3 infected in Vero cells assessed as reduction in plaque formation treated 2 hrs post viral infection and measured 3 to 4 days post-infection by Giemsa staining based plaque reduction assay; format: functional, organism-based; conditions: Enterovirus B

SMILES	EC50
COC(=O)/C=C/[C@H](C[C@@H]1CCNC1=O)NC(=O)[C@H](Cc1ccccc1)NC(=O)/C=C/c1ccccc1	77700 nM
O=C[C@H](C[C@@H]1CCNC1=O)NC(=O)[C@H](Cc1ccccc1)NC(=O)c1cc2ccccc2[nH]1	4190 nM

tested on: not listed separately; test: AUClast in CD1 mouse at 5 mg/kg, sc measured after 24 hrs by LC-MS/MS analysis; format: ADME, organism-based; design: route subcutaneous, dose 5 mg/kg, time 24 hrs; conditions: in vivo; outline: as §1

SMILES	AUC(0-t) at 24 h
O=C[C@H](C[C@@H]1CCNC1=O)NC(=O)[C@H](Cc1ccccc1)NC(=O)c1cc2ccccc2[nH]1	3570 ng·h/mL

tested on: not listed separately; test: Mean residence time in CD1 mouse at 5 mg/kg, sc measured after 24 hrs by LC-MS/MS analysis; format: ADME, organism-based; conditions: in vivo; outline: as §1

SMILES	MRT
O=C[C@H](C[C@@H]1CCNC1=O)NC(=O)[C@H](Cc1ccccc1)NC(=O)c1cc2ccccc2[nH]1	1.34 h

tested on: not listed separately; test: Inhibition of Human enterovirus 71 3C-like protease expressed in Escherichia coli BL21 (DE3) cells using Dacyl-KTSAVLQSGFRKMEEdans as fluorogenic substrate incubated for 10 mins by FRET assay; design: species or system Enterovirus A71; conditions: not given
Outline: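 EV71 3Cpro expressed with N-terminal His-SUMO2 tag, tag cut by SENP2, then purified on Ni-NTA, Q-Sepharose and Superdex200. Enzyme at 5 μM final, preincubated 10 min with serial compound dilutions in 25 mM Tris pH 8.0, 150 mM NaCl, 10% glycerol. Fluorescence read at ex 340/em 490 nm. IC50 (mean ± SD, ≥3 experiments) by nonlinear regression.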

SMILES	IC50
COC(=O)/C=C/[C@H](C[C@@H]1CCNC1=O)NC(=O)[C@H](Cc1ccccc1)NC(=O)/C=C/c1ccccc1	1730 nM
O=C[C@H](C[C@@H]1CCNC1=O)NC(=O)[C@H](Cc1ccccc1)NC(=O)c1cc2ccccc2[nH]1	2360 nM

tested on: not listed separately; test: Half life in CD1 mouse at 5 mg/kg, iv measured after 24 hrs by LC-MS/MS analysis; format: ADME, organism-based; conditions: in vivo; outline: as §1

SMILES	half-life
O=C[C@H](C[C@@H]1CCNC1=O)NC(=O)[C@H](Cc1ccccc1)NC(=O)c1cc2ccccc2[nH]1	5.85 h

tested on: rhinovirus B14; test: Antiviral activity against wild type Human rhinovirus B14 infected in HeLa cells assessed as reduction in virus-induced cytopathic effect incubated for 3 days by MTS/PMS assay; format: functional, organism-based; conditions: Rhinovirus B, 72 h

SMILES	EC50
COC(=O)/C=C/[C@H](C[C@@H]1CCNC1=O)NC(=O)[C@H](Cc1ccccc1)NC(=O)/C=C/c1ccccc1	1650 nM
O=C[C@H](C[C@@H]1CCNC1=O)NC(=O)[C@H](Cc1ccccc1)NC(=O)c1cc2ccccc2[nH]1	810 nM

tested on: not listed separately; test: Cmax in CD1 mouse at 20 mg/kg, ip measured after 24 hrs by LC-MS/MS analysis; format: ADME, organism-based; design: route intraperitoneal, time 24 hrs, dose 20 mg/kg; conditions: in vivo; outline: as §1

SMILES	Cmax
O=C[C@H](C[C@@H]1CCNC1=O)NC(=O)[C@H](Cc1ccccc1)NC(=O)c1cc2ccccc2[nH]1	14600 ng/mL

tested on: Coxsackievirus A21; test: Antiviral activity against Human coxsackievirus A21 infected in HeLa cells assessed as reduction in virus-induced cytopathic effect incubated for 3 days by MTS/PMS assay; format: functional, organism-based; conditions: Enterovirus C, 72 h

SMILES	EC50
COC(=O)/C=C/[C@H](C[C@@H]1CCNC1=O)NC(=O)[C@H](Cc1ccccc1)NC(=O)/C=C/c1ccccc1	3620 nM
O=C[C@H](C[C@@H]1CCNC1=O)NC(=O)[C@H](Cc1ccccc1)NC(=O)c1cc2ccccc2[nH]1	430 nM

tested on: not listed separately; test: Volume of distribution at steady state in CD1 mouse at 5 mg/kg, iv measured after 24 hrs by LC-MS/MS analysis; format: ADME, organism-based; conditions: in vivo, read-out: Vdss; outline: as §1

SMILES	Vd
O=C[C@H](C[C@@H]1CCNC1=O)NC(=O)[C@H](Cc1ccccc1)NC(=O)c1cc2ccccc2[nH]1	4.12 L/kg

tested on: not listed separately; test: Tmax in CD1 mouse at 20 mg/kg, ip measured after 24 hrs by LC-MS/MS analysis; format: ADME, organism-based; conditions: in vivo; outline: as §1

SMILES	Tmax
O=C[C@H](C[C@@H]1CCNC1=O)NC(=O)[C@H](Cc1ccccc1)NC(=O)c1cc2ccccc2[nH]1	0.25 h

tested on: not listed separately; test: AUC (0 to infinity) in CD1 mouse at 5 mg/kg, sc measured after 24 hrs by LC-MS/MS analysis; format: ADME, organism-based; design: route subcutaneous, time 24 hrs, dose 5 mg/kg; conditions: in vivo; outline: as §1

SMILES	AUC(0-inf)
O=C[C@H](C[C@@H]1CCNC1=O)NC(=O)[C@H](Cc1ccccc1)NC(=O)c1cc2ccccc2[nH]1	3580 ng·h/mL

tested on: not listed separately; test: AUClast in CD1 mouse at 20 mg/kg, ip measured after 24 hrs by LC-MS/MS analysis; format: ADME, organism-based; design: route intraperitoneal, time 24 hrs, dose 20 mg/kg; conditions: in vivo; outline: as §1

SMILES	AUC(0-t) at 24 h
O=C[C@H](C[C@@H]1CCNC1=O)NC(=O)[C@H](Cc1ccccc1)NC(=O)c1cc2ccccc2[nH]1	16000 ng·h/mL

tested on: not listed separately; test: Inhibition of SARS-CoV2 3C-like protease expressed in Escherichia coli BL21 (DE3) cells using Mca-AVLQSGFR-Lys(Dnp)-Lys-NH2 as fluorogenic substrate incubated for 10 mins by FRET assay; design: species or system Severe acute respiratory syndrome coronavirus 2; conditions: not given

SMILES	IC50
O=C[C@H](C[C@@H]1CCNC1=O)NC(=O)[C@H](Cc1ccccc1)NC(=O)c1cc2ccccc2[nH]1	34 nM

tested on: rhinovirus A2; test: Antiviral activity against wild type Rhinovirus-A02 infected in HeLa cells assessed as reduction in virus-induced cytopathic effect incubated for 3 days by MTS/PMS assay; format: functional, cell-based; conditions: Rhinovirus A, 72 h

SMILES	EC50
COC(=O)/C=C/[C@H](C[C@@H]1CCNC1=O)NC(=O)[C@H](Cc1ccccc1)NC(=O)/C=C/c1ccccc1	1680 nM
O=C[C@H](C[C@@H]1CCNC1=O)NC(=O)[C@H](Cc1ccccc1)NC(=O)c1cc2ccccc2[nH]1	1620 nM

tested on: enterovirus D68; test: Antiviral activity against Human enterovirus 68 infected in HeLa cells assessed as reduction in virus-induced cytopathic effect incubated for 4 days by MTS/PMS assay; format: functional, organism-based; conditions: Enterovirus D, 96 h

SMILES	EC50
COC(=O)/C=C/[C@H](C[C@@H]1CCNC1=O)NC(=O)[C@H](Cc1ccccc1)NC(=O)/C=C/c1ccccc1	100 nM
O=C[C@H](C[C@@H]1CCNC1=O)NC(=O)[C@H](Cc1ccccc1)NC(=O)c1cc2ccccc2[nH]1	30 nM

tested on: not listed separately; test: Cmax in CD1 mouse at 5 mg/kg, sc measured after 24 hrs by LC-MS/MS analysis; format: ADME, organism-based; design: route subcutaneous, time 24 hrs, dose 5 mg/kg; conditions: in vivo; outline: as §1

SMILES	Cmax
O=C[C@H](C[C@@H]1CCNC1=O)NC(=O)[C@H](Cc1ccccc1)NC(=O)c1cc2ccccc2[nH]1	2760 ng/mL

tested on: not listed separately; test: Mean residence time in CD1 mouse at 20 mg/kg, ip measured after 24 hrs by LC-MS/MS analysis; format: ADME, organism-based; conditions: in vivo; outline: as §1

SMILES	MRT
O=C[C@H](C[C@@H]1CCNC1=O)NC(=O)[C@H](Cc1ccccc1)NC(=O)c1cc2ccccc2[nH]1	1.69 h

tested on: not listed separately; test: AUC (0 to infinity) in CD1 mouse at 5 mg/kg, iv measured after 24 hrs by LC-MS/MS analysis; format: ADME, organism-based; design: route intravenous, dose 5 mg/kg, time 24 hrs; conditions: in vivo; outline: as §1

SMILES	AUC(0-inf)
O=C[C@H](C[C@@H]1CCNC1=O)NC(=O)[C@H](Cc1ccccc1)NC(=O)c1cc2ccccc2[nH]1	1740 ng·h/mL

tested on: Enterovirus A71; test: Antiviral activity against Human enterovirus 71 BrCr infected in human RD cells assessed as reduction in virus-induced cytopathic effect incubated for 4 days by MTS/PMS assay; format: functional, organism-based; conditions: Enterovirus A, 96 h
Outline: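 RD cells (2.5 × 10^4/well) adhered overnight, then infected with EV71 BrCr and given serial compound dilutions. Incubated 4 days, until full CPE in virus controls. Viability by MTS/PMS, absorbance at 498 nm after 1–2 h at 37 °C. Normalised to infected and uninfected untreated controls; EC50 by curve fitting.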

SMILES	EC50
COC(=O)/C=C/[C@H](C[C@@H]1CCNC1=O)NC(=O)[C@H](Cc1ccccc1)NC(=O)/C=C/c1ccccc1	1210 nM
O=C[C@H](C[C@@H]1CCNC1=O)NC(=O)[C@H](Cc1ccccc1)NC(=O)c1cc2ccccc2[nH]1	30 nM

tested on: not listed separately; test: Cytotoxicity against African green monkey Vero E6 cells assessed as reduction in cell viability incubated for 24 hrs by CCK8 assay; format: toxicity, cell-based, Vero C1008; conditions: chlorocebus sabaeus
Outline: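 Vero E6 cells (2 × 10^4/well) exposed to graded compound concentrations for 24 h. Relative surviving cell number measured by CCK-8.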

SMILES	CC50 at 24 h
O=C[C@H](C[C@@H]1CCNC1=O)NC(=O)[C@H](Cc1ccccc1)NC(=O)c1cc2ccccc2[nH]1	809000 nM

tested on: not listed separately; test: Tmax in CD1 mouse at 5 mg/kg, sc measured after 24 hrs by LC-MS/MS analysis; format: ADME, organism-based; conditions: in vivo; outline: as §1

SMILES	Tmax
O=C[C@H](C[C@@H]1CCNC1=O)NC(=O)[C@H](Cc1ccccc1)NC(=O)c1cc2ccccc2[nH]1	0.58 h

tested on: not listed separately; test: Clearance in CD1 mouse at 5 mg/kg, iv measured after 24 hrs by LC-MS/MS analysis; format: ADME, organism-based; conditions: in vivo; outline: as §1

SMILES	clearance
O=C[C@H](C[C@@H]1CCNC1=O)NC(=O)[C@H](Cc1ccccc1)NC(=O)c1cc2ccccc2[nH]1	48 mL/min/kg

tested on: not listed separately; test: AUC (0 to infinity) in CD1 mouse at 20 mg/kg, ip measured after 24 hrs by LC-MS/MS analysis; format: ADME, organism-based; design: route intraperitoneal, dose 20 mg/kg, time 24 hrs; conditions: in vivo; outline: as §1

SMILES	AUC(0-inf)
O=C[C@H](C[C@@H]1CCNC1=O)NC(=O)[C@H](Cc1ccccc1)NC(=O)c1cc2ccccc2[nH]1	16100 ng·h/mL

tested on: not listed separately; test: Half life in CD1 mouse at 20 mg/kg, ip measured after 24 hrs by LC-MS/MS analysis; format: ADME, organism-based; conditions: in vivo; outline: as §1

SMILES	half-life
O=C[C@H](C[C@@H]1CCNC1=O)NC(=O)[C@H](Cc1ccccc1)NC(=O)c1cc2ccccc2[nH]1	5.36 h

tested on: SARS-CoV-2; test: Antiviral activity against SARS Cov-2 infected in Vero E6 cells assessed as reduction in viral RNA replication measured 24 hrs post infection by qRT-PCR analysis; format: functional, organism-based; conditions: Severe acute respiratory syndrome coronavirus 2, Vero C1008, 24 h

SMILES	EC50
O=C[C@H](C[C@@H]1CCNC1=O)NC(=O)[C@H](Cc1ccccc1)NC(=O)c1cc2ccccc2[nH]1	290 nM

tested on: not listed separately; test: Half life in CD1 mouse at 5 mg/kg, sc measured after 24 hrs by LC-MS/MS analysis; format: ADME, organism-based; conditions: in vivo; outline: as §1

SMILES	half-life
O=C[C@H](C[C@@H]1CCNC1=O)NC(=O)[C@H](Cc1ccccc1)NC(=O)c1cc2ccccc2[nH]1	4.96 h

tested on: not listed separately; test: AUClast in CD1 mouse at 5 mg/kg, iv measured after 24 hrs by LC-MS/MS analysis; format: ADME, organism-based; design: route intravenous, time 24 hrs, dose 5 mg/kg; conditions: in vivo; outline: as §1

SMILES	AUC(0-t) at 24 h
O=C[C@H](C[C@@H]1CCNC1=O)NC(=O)[C@H](Cc1ccccc1)NC(=O)c1cc2ccccc2[nH]1	1730 ng·h/mL
